# Results reported in publication PMC4422293 (Drug Design, Development and Therapy, 2015).
# Read-outs that look alike come from different tables or passages of the source.
# Key:
# [1] = Surface plasmon resonance binding to immobilized 3-Lipid II
# Outline: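 SPR was run at 25°C on a Biacore T100. About 50 RU of farnesyl (3-isoprene) Lipid II was amine-coupled to a CM5 chip. Running buffer was 10 mM HEPES, 150 mM NaCl, 0.05% P20, pH 7.4 (±3 mM EDTA) with 10% DMSO. Screening injections were at 10 μM, with control-cell subtraction and 30 s regeneration in 50 mM NaOH. Kd came from binding isotherms, averaged over three assays.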
# [2] = test system: Acinetobacter baumannii ATCC 19606; experiment: MIC by broth dilution; assay type: cell-based; conditions: ATCC19606, Table 4, mean of three replicates
# [3] = test system: Staphylococcus aureus 1094 (MRSA); experiment: MIC by broth dilution; assay type: cell-based
# [4] = test system: S. aureus HFH-30123 (MRSA); experiment: MIC by broth dilution; assay type: cell-based; conditions: Staphylococcus aureus
# [5] = test system: Enterococcus faecium EF1509 (VRE); experiment: MIC by broth dilution; assay type: cell-based
# E. faecium F118 (VRE) = experiment: MIC by broth dilution; assay type: cell-based; conditions: Enterococcus faecium
# [6] = test system: Klebsiella pneumoniae NR-15410 (KPC); experiment: MIC by broth dilution; assay type: cell-based
# [7] = test system: K. pneumoniae NR-15411 (KPC); experiment: MIC by broth dilution; assay type: cell-based; conditions: Klebsiella pneumoniae
# [8] = test system: Acinetobacter baumannii BAA-1605; experiment: MIC by broth dilution; assay type: cell-based; conditions: BAA1605
# [9] = test system: Pseudomonas aeruginosa X13273; experiment: MIC by broth dilution; assay type: cell-based
# P. aeruginosa ATCC 27853 = experiment: MIC by broth dilution; assay type: cell-based; conditions: Pseudomonas aeruginosa, ATCC27853
# [10] = test system: Enterobacter cloacae ATCC 13047; experiment: MIC by broth dilution; assay type: cell-based; conditions: ATCC13047
# [11] = test system: Enterobacter aerogenes ATCC 13048; experiment: MIC by broth dilution; assay type: cell-based; conditions: Klebsiella aerogenes, ATCC13048
# S. aureus = experiment: Antibacterial activity / killing of S. aureus; assay type: cell-based; conditions: Staphylococcus aureus
# [12] = Cytotoxicity against mammalian cells; assay type: cell-based; conditions: human, HeLa cells (ATCC CCL-2.2)
# Outline: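 HeLa cells (ATCC CCL-2.2) were exposed to the test compound for 72 h. CC50 is the concentration giving a half-maximal decrease in viability, averaged over two replicate assays.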
# [13] = test system: DNA, cell wall, protein, and lipid synthesis in S. aureus NCTC 8325; experiment: Macromolecular synthesis assays, all pathways; assay type: cell-based, Staphylococcus aureus
# [14] = test system: Staphylococcus aureus (USA300) MRSA; experiment: MIC by broth dilution; assay type: cell-based; conditions: Table S2; unit not given
# [15] = test system: Staphylococcus aureus (VISA) ATCC 700699; experiment: MIC by broth dilution; assay type: cell-based; conditions: Table S2; unit not given
# S. aureus (VISA) NRS22 = experiment: MIC by broth dilution; assay type: cell-based, Staphylococcus aureus; conditions: Table S2; unit not given
# [16] = read-out: Lipid II binding (Kd), Table 4, averages of three replicate assays
Structure (SMILES),"Kd [1, 16] [µM]",MIC [2] [µg/mL],MIC [3] [µg/mL],MIC [4] [µg/mL],MIC [5] [µg/mL],MIC (E. faecium F118 (VRE)) [µg/mL],MIC [6] [µg/mL],MIC [7] [µg/mL],MIC [8] [µg/mL],MIC [9] [µg/mL],MIC (P. aeruginosa ATCC 27853) [µg/mL],MIC [10] [µg/mL],MIC [11] [µg/mL],CC50 at 72 h [12] [µg/mL],also measured
"CC(C)[n+]1c(/C=C/C=C2/N(C)c3ccccc3C2(C)C)cc(-c2ccccc2)cc1-c1ccccc1.F[B-](F)(F)F [SF-5-330, 1-Isopropyl-2,4-diphenyl-6-((1E,3E)-3-(1,3,3-trimethylindolin-2-ylidene)prop-1-en-1-yl)pyridin-1-ium tetrafluoroborate]",0.54 ± 0.16,8,1,1,0.5,5,10,25.4,8,4,8,16,8,0.33,MIC (S. aureus): 1 µg/mL; inhibition of macromolecular synthesis pathways [13]: inhibited all pathways at low concentrations
"CN1/C(=C/C=C/c2cc(-c3ccccc3)cc(-c3ccccc3)[n+]2CCO)C(C)(C)c2ccccc21.F[B-](F)(F)F [SF-5-332, 1-(2-Hydroxyethyl)-2,4-diphenyl-6-((1E,3E)-3-(1,3,3-trimethylindolin-2-ylidene)prop-1-en-1-yl)pyridin-1-ium tetrafluoroborate]",4.4 ± 3.02,20.2,1,1,1,8,≥ 32,≥ 32,20.2,≥ 32,≥ 32,≥ 32,≥ 32,0.8,–
"CN1/C(=C/C=C/c2cc(-c3ccccc3)cc(-c3ccccc3)[n+]2C)C(C)(C)c2ccccc21.F[B-](F)(F)F [SF-5-219, 1-Methyl-2,4-diphenyl-6-((1E,3E)-3-(1,3,3-trimethylindolin-2-ylidene)prop-1-en-1-yl)pyridin-1-ium tetrafluoroborate]",7.4 ± 3.08,8,1,1,0.5,5,32,32,8,≥ 32,≥ 32,≥ 32,32,0.25,–
CN[C@H](CC(C)C)C(=O)N[C@H]1C(=O)N[C@@H](CC(N)=O)C(=O)N[C@H]2C(=O)N[C@H]3C(=O)N[C@H](C(=O)N[C@H](C(=O)O)c4cc(O)cc(O)c4-c4cc3ccc4O)[C@H](O)c3ccc(c(Cl)c3)Oc3cc2cc(c3O[C@@H]2O[C@H](CO)[C@@H](O)[C@H](O)[C@H]2O[C@H]2C[C@](C)(N)[C@H](O)[C@H](C)O2)Oc2ccc(cc2Cl)[C@H]1O [Vancomycin],–,–,–,–,–,–,–,–,–,–,–,–,–,–,Antibacterial activity (MIC) [14]: ≤ 0.5; Antibacterial activity (MIC) [15]: 8; Antibacterial activity (MIC) (S. aureus (VISA) NRS22): 8
"CN(C)CC[n+]1c(/C=C/C=C2/N(C)c3ccccc3C2(C)C)cc(-c2ccccc2)cc1-c1ccccc1.F[B-](F)(F)F [SF-5-334, 1-(2-(Dimethylamino)ethyl)-2,4-diphenyl-6-((1E,3E)-3-(1,3,3-trimethylindolin-2-ylidene)prop-1-en-1-yl) pyridin-1-ium tetrafluoroborate]",1.9 ± 0.86,32,16,16,8,32,≥ 32,≥ 32,32,≥ 32,≥ 32,≥ 32,≥ 32,2.25,–
"CC(C)C[n+]1c(/C=C/C=C2/N(C)c3ccccc3C2(C)C)cc(-c2ccccc2)cc1-c1ccccc1.F[B-](F)(F)F [SF-5-331, 1-Isobutyl-2,4-diphenyl-6-((1E,3E)-3-(1,3,3-trimethylindolin-2-ylidene)prop-1-en-1-yl)pyridin-1-ium tetrafluoroborate]",0.34 ± 0.24,8,1,1,0.5,2,16,32,8,8,32,32,32,0.26,MIC (S. aureus): 1 µg/mL; inhibition of macromolecular synthesis pathways [13]: inhibited all pathways at low concentrations
"Cc1cc(-c2ccccc2)cc(-c2ccccc2)[n+]1C [Z56760026, 1,2-Dimethyl-4,6-diphenylpyridin-1-ium]",–,–,–,–,–,–,–,–,–,–,–,–,–,–,Kd ([1]; read-out: Lipid II binding Kd): 37 µM
"CCOc1ccc(-c2cc(C=CC=C3N(C)c4ccccc4C3(C)C)o[c+](-c3ccc(OCC)cc3)c2)cc1 [BAS00127537, 2,4-Bis-(4-ethoxy-phenyl)-6-[3-(1,3,3-trimethyl-1,3-dihydro-indol-2-ylidene)-propenyl]-pyranylium]",–,–,–,–,–,–,–,–,–,–,–,–,–,–,reduction in Lipid II-binding affinity compared to BAS00127538 ([1]; from Table 1): ~ 15 fold
